From ChEMBL document CHEMBL4699436, “Scaffold diversity for enhanced activity of glycosylated inhibitors of fungal adhesion” (RSC Med Chem, 2020)

Columns and labels:
Candida albicans [1] = experiment: Anti-adherence activity against Candida albicans serotype B assessed as displacement of adhered yeast cells on BECs at 13.8 mM incubated for 90 mins after preincubation of yeast cells with BECs by crystal violet staning based microscopic method relative to PBS control; assay type: functional, organism-based
Method in brief: (§1)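 C. albicans MEN (serotype B, corneal clinical isolate) was grown overnight to stationary phase in YEPD at 30 °C and 200 rpm, washed, and resuspended in PBS at 1 × 10^8 cells per mL. Buccal epithelial cells were scraped from healthy volunteers, washed, and held at 5 × 10^5 per mL. Yeast and BECs (50:1) were co-incubated first. The BECs with adherent yeast were collected on a 30 μm polycarbonate membrane, then re-incubated with compound for 90 min. Yeast on 200 BECs were counted after crystal violet staining. Control 1 was PBS. Control 2 was the PBS-treated count after the second filtration, to account for physical detachment. Three independent occasions; mean ± SEM.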

Candida albicans [2] = experiment: (§2) Anti-adherence activity against Candida albicans serotype B assessed as reduction in fungal adhesion to human BECs at 13.8 mM preincubated with yeast cells for 90 mins followed by twice washout with PBS followed by BECs addition by crystal violet staning based microscopic method relative to control; assay type: functional; conditions: 1.5 h
Method in brief: (§3)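 Pre-treatment (exclusion) format. Stationary-phase C. albicans MEN in PBS were incubated with compound for 90 min, washed twice with PBS, and resuspended in 1 mL PBS. They were then mixed 50:1 with volunteer BECs for 90 min at 30 °C and 200 rpm. After 30 μm membrane filtration and crystal violet staining, yeast attached to 200 BECs were counted. PBS control. Three independent occasions; mean ± SEM.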

Candida albicans [3] = experiment: Anti-adherence activity against Candida albicans serotype B assessed as displacement of adhered yeast cells on BECs at 13.8 mM incubated for 90 mins after preincubation of yeast cells with BECs by crystal violet staning based microscopic method relative to PBS control after second filtration; assay type: functional, organism-based; method in brief: as §1
Candida albicans [4] = experiment: Anti-adherence activity against Candida albicans serotype B assessed as fungal adhesion to human BECs at 13.8 mM co- incubated for 90 mins with yeast cells and BECs by crystal violet staning based microscopic method relative to control; assay type: functional; conditions: 1.5 h
Method in brief: (§4)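 Yeast (C. albicans MEN, stationary phase, washed, 1 × 10^8 per mL in PBS) were co-incubated with volunteer BECs at 50:1, with compound present, in 2 mL at 30 °C and 200 rpm for 90 min. Unattached yeast were removed on a 30 μm membrane with two PBS washes. Cells were heat-fixed and stained with crystal violet, and adherent yeast on 200 BECs were counted microscopically. PBS control. Three independent occasions; mean ± SEM.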

Candida albicans [5] = experiment: Anti-adherence activity against Candida albicans serotype B assessed as reduction in yeast adhesion to human BECs at 13.8 mM preincubated for 90 mins with BECs followed by twice washout with PBS followed by yeast cells addition by crystal violet staning based microscopic method relative to control; assay type: functional; conditions: 1.5 h
Method in brief: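 Reverse exclusion format. Buccal epithelial cells were pre-treated with compound at 13.8 mM before exposure to the yeast (C. albicans MEN, stationary phase, in PBS). Adherence was measured by membrane filtration, crystal violet staining, and microscopic counting of yeast on 200 BECs. Three independent occasions; mean ± SEM.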

Candida albicans [6] = experiment: Anti-adherence activity against Candida albicans serotype B assessed as fungal adhesion to human BECs at 138 uM co-incubated for 90 mins with yeast cells and BECs by crystal violet staning based microscopic method relative to control; assay type: functional; conditions: 1.5 h; method in brief: as §4
[7] = Toxicity against Candid albicans serotype B assessed as reduction in fungal growth at 0.0133 to 3.4 mM; conditions: candida albicans, 3400 µM; dose 0.0133-3.4 mM
Candida albicans [8] = experiment: Anti-adherence activity against Candida albicans serotype B assessed as fungal adhesion to human BECs at 1.38 mM co-incubated for 90 mins with yeast cells and BECs by crystal violet staning based microscopic method relative to control; assay type: functional; conditions: 1.5 h; method in brief: as §4
Candida albicans [9] = experiment: Anti-adherence activity against Candida albicans serotype B assessed as displacement of adhered yeast cells on human BECs at 138 uM incubated for 90 mins after preincubation of yeast cells with BECs by crystal violet staning based microscopic method relative to PBS control; assay type: functional, organism-based; method in brief: as §1
Candida albicans [10] = experiment: Anti-adherence activity against Candida albicans serotype B assessed as displacement of adhered yeast cells on BECs at 138 uM incubated for 90 mins after preincubation of yeast cells with BECs by crystal violet staning based microscopic method relative to PBS control after second filtration; assay type: functional, organism-based; method in brief: as §1
Candida albicans [11] = experiment: as §2, with “0.138 to 1.38” for “13.8”; assay type: functional; conditions: dose mM 0.138-1.38, 1.5 h; method in brief: as §3

Compound	inhibition (Candida albicans [1]) [%]	inhibition at 13800 µM (Candida albicans [2]) [%]	inhibition (Candida albicans [3]) [%]	Fungal adhesion relative to control (Candida albicans [4]) [%]	inhibition at 13800 µM (Candida albicans [5]) [%]	Activity (Candida albicans [6]) [%]	Activity [7]	Activity (Candida albicans [8]) [%]	inhibition (Candida albicans [9]) [%]	inhibition (Candida albicans [10]) [%]	inhibition (INH) (Candida albicans [11])
O=C1[C@@H]2[C@H](C(=O)N1Cc1cn([C@@H]3O[C@H](CO)[C@H](O)[C@H](O)[C@H]3O)nn1)[C@@H]1C=C[C@H]2C1	23	43	7	83							
O=C(NCc1cn([C@@H]2O[C@H](CO)[C@H](O)[C@H](O)[C@H]2O)nn1)[C@H]1[C@H](C(=O)NCc2cn([C@@H]3O[C@H](CO)[C@H](O)[C@H](O)[C@H]3O)nn2)[C@H]2C=C[C@@H]1C2	23	46	7	62							
CCC(=O)Nc1cc(C(=O)NCc2cn([C@@H]3O[C@H](CO)[C@H](O)[C@H](O)[C@H]3O)nn2)cc(C(=O)NCc2cn([C@@H]3O[C@H](CO)[C@H](O)[C@H](O)[C@H]3O)nn2)c1	42	42	31	59	22	65	Non-Toxic	74	56	36	
O=C(NCc1cn([C@@H]2O[C@H](CO)[C@H](O)[C@H](O)[C@H]2O)nn1)[C@@H]1[C@H](C(=O)NCc2cn([C@@H]3O[C@H](CO)[C@H](O)[C@H](O)[C@H]3O)nn2)[C@@H]2C=C[C@H]1C2	45	65	34	61			Non-Toxic				
O=c1c(NCc2cn([C@@H]3O[C@H](CO)[C@H](O)[C@H](O)[C@H]3O)nn2)c(NCc2cn([C@@H]3O[C@H](CO)[C@H](O)[C@H](O)[C@H]3O)nn2)c1=O		27		83	12		Non-Toxic				
O=C(NCc1cn([C@@H]2O[C@H](CO)[C@H](O)[C@H](O)[C@H]2O)nn1)c1ccc(C(=O)NCc2cn([C@@H]3O[C@H](CO)[C@H](O)[C@H](O)[C@H]3O)nn2)cc1		33.5		38		56	Non-Toxic	74	63	48	<=61%
O=c1c(NCc2cn([C@@H]3O[C@H](CO)[C@H](O[C@@H]4O[C@H](CO)[C@H](O)[C@H](O)[C@H]4O)[C@H](O)[C@H]3O)nn2)c(NCc2cn([C@@H]3O[C@H](CO)[C@H](O[C@@H]4O[C@H](CO)[C@H](O)[C@H](O)[C@H]4O)[C@H](O)[C@H]3O)nn2)c1=O	39	34	25	64	15						
O=c1c(NCc2cn(CCO[C@@H]3O[C@H](CO)[C@H](O)[C@H](O)[C@H]3O)nn2)c(NCc2cn(CCO[C@@H]3O[C@H](CO)[C@H](O)[C@H](O)[C@H]3O)nn2)c1=O	35	33	21	69	19		Non-Toxic				
